Active and inactive are the calls of the source. The calls are words filed in the database; no cut-off is given here.
Legend:
CCRF-CEM = assay: Cytotoxicity against human CCRF-CEM cells after 48 hrs by SRB assay; assay type: functional
Outline: (§1)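 NCI-60 human tumour cell panel screen, second stage, run by the NCI Developmental Therapeutics Program. Compounds were tested at five concentrations (0.01, 0.1, 1, 10 and 100 μM). Percentage growth was plotted against log10 concentration for each cell line. GI50, TGI and LC50 were taken from these dose-response curves.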

A549 = assay: Cytotoxicity against human A549 cells after 48 hrs by SRB assay; assay type: functional; settings: A549, 48 h; outline: as §1
NCI-H226 = assay: Cytotoxicity against human NCI-H226 cells after 48 hrs by SRB assay; assay type: functional; settings: NCI-H226, 48 h
Outline: (§2)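 Second-stage NCI-60 panel run by the NCI Developmental Therapeutics Program, covering nine tumour subpanels. Five concentrations were tested: 0.01, 0.1, 1, 10 and 100 μM. Percentage growth at each level was plotted against log10 drug concentration. GI50, TGI and LC50 were read from these dose-response curves. Subpanel MID values were divided into the full-panel MID to give selectivity ratios.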

OVCAR-3 = assay: Cytotoxicity against human OVCAR3 cells after 48 hrs by SRB assay; assay type: functional; settings: OVCAR-3, 48 h; for CC50: read-out: LC50 (the source's name); outline: as §2
OVCAR-8 = assay: Cytotoxicity against human OVCAR8 cells after 48 hrs by SRB assay; assay type: functional; settings: OVCAR-8, 48 h; for CC50: read-out: LC50 (the source's name); outline: as §2
NCI/ADR-RES = assay: Cytotoxicity against human NCI/ADR-RES cells after 48 hrs by SRB assay; assay type: functional; outline: as §2
786-0 = assay: Cytotoxicity against human 786-0 cells after 48 hrs by SRB assay; assay type: functional; settings: 786-0, 48 h; outline: as §1
PC-3 = assay: Cytotoxicity against human PC3 cells after 48 hrs by SRB assay; assay type: functional; settings: PC-3, 48 h; outline: as §2
[1] = Cytotoxicity against human melanoma cells assessed as growth inhibition after 48 hrs by SRB assay; assay type: functional; settings: Melanoma cell
Outline: (§3)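 Values come from the NCI-60 five-dose panel (0.01–100 µM). The subpanel MID is the mean GI50 over the lines of that tumour subpanel. The selectivity ratio is the full-panel MID divided by the subpanel MID; 3–6 is rated moderate and >6 high.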

[2] = Cytotoxicity against human ovarian cancer cells assessed as growth inhibition after 48 hrs by SRB assay; assay type: functional; settings: Cancer cell lines; outline: as §3
[3] = Cytotoxicity against human SV-HUC1 cells assessed as survival rate after 72 hrs by MTT assay; assay type: cell-based; settings: SV-HUC1 cells, read-out: Survival
Outline: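 SV-HUC-1 cells grown in Ham's F-12K with 5% heat-inactivated fetal calf serum, 37 °C, 5% CO2. About 2×10^3 cells/well plated for 24 h, then a range of compound concentrations (DMSO stock diluted into medium; vehicle 0.1% DMSO) for 72 h. MTT added for 3 h at 37 °C; absorbance 570 nm.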

[4] = Cytotoxicity against human WPMY-1cells assessed as survival rate after 72 hrs by MTT assay; assay type: cell-based; settings: WPMY-1 cells, read-out: Survival
Outline: (§4)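 About 2×10^3 cells/well preincubated 24 h at 37 °C, 5% CO2. Compound freshly dissolved in DMSO, diluted into complete medium and added at various concentrations (vehicle 0.1% DMSO) for 72 h. MTT added for 3 h at 37 °C, absorbance read at 570 nm, survival rate derived.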

[5] = Cytotoxicity against human RWPE1 cells assessed as survival rate after 72 hrs by MTT assay; assay type: cell-based, RWPE-1; settings: RWPE1 cells, read-out: Survival; outline: as §4
DU-145 [6] = assay: Induction of apoptosis in human DU145 cells assessed as early apoptotic cells at 3 to 12 uM after 24 hrs by flow cytometry; assay type: functional, cell-based
DU-145 [7] = assay: Induction of apoptosis in human DU145 cells assessed as cell rounding and shrinkage at 5 uM after 24 hrs by phase contrast microscopy analysis; assay type: functional, cell-based
Outline: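 DU-145 cells were seeded at 5×10^5 per 10 cm dish and treated with various concentrations for 24 h. Unfixed cells were examined and photographed by phase-contrast microscopy for rounding and shrinkage.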

DU-145 [8] = assay: Induction of apoptosis in human DU145 cells assessed as decrease in total PARP at 3 to 12 uM after 48 hrs by Western blotting; assay type: functional, cell-based
DU-145 [9] = assay: Induction of apoptosis in human DU145 cells assessed as increase in cleaved PARP at 3 to 12 uM after 48 hrs by Western blotting; assay type: functional, cell-based
Outline: (§5)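 DU-145 cells were exposed to various concentrations for 48 h. Cells were washed in PBS and lysed on ice for 30 min, then spun at 120000g for 15 min. Protein was measured by Bradford, run on 12% SDS-PAGE and blotted to PVDF. Blots were probed for cleaved PARP and cleaved caspase-3 with chemiluminescent detection and β-actin as loading control; n=3 independent experiments.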

DU-145 [10] = assay: Induction of apoptosis in human DU145 cells assessed as decreased levels of cyclin D1 at 3 to 18 uM after 48 hrs by Western blotting; assay type: functional, cell-based
Outline: (§6)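 DU-145 lysates were analysed by immunoblot for cyclin D1 and Bcl-2 after dosing across a concentration range. Cells were lysed on ice and cleared by centrifugation. Protein was quantified by Bradford, run on 12% SDS-PAGE and transferred to PVDF, with chemiluminescent detection. α-Tubulin served as loading control; n=3 independent experiments.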

DU-145 [11] = assay: Induction of apoptosis in human DU145 cells assessed as decreased levels of Bcl-2 at 3 to 18 uM after 48 hrs by Western blotting; assay type: functional, cell-based; outline: as §6
[12] = target: Mitogen-activated protein kinase; ERK1/ERK2 (Homo sapiens) (UniProt P27361+P28482); assay: Inhibition of human ERK1/2 phosphorylation in human DU145 cells after 48 hrs by Western blotting; assay type: cell-based; settings: DU-145
Outline: (§7)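 DU-145 cells were treated at 3, 12 and 18 µM and phospho-ERK1/2 and phospho-p38 were assessed by Western blot. Lysis was on ice with centrifugation, then Bradford protein assay, 12% SDS-PAGE, PVDF transfer and chemiluminescent detection.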

[13] = target: MAP kinase p38 (Homo sapiens) (UniProt O15264+Q15759+Q16539+P53778); assay: Inhibition of human p38 phosphorylation in human DU145 cells after 48 hrs by Western blotting; assay type: cell-based; settings: DU-145; outline: as §7
DU-145 [14] = assay: Induction of apoptosis in human DU145 cells assessed as cleaved caspase 3 at 3 to 12 uM after 48 hrs by Western blotting; assay type: functional, cell-based; outline: as §5

Mitogen-activated protein kinase; ERK1/ERK2 (Homo sapiens), sequence (P27361 whole entry, looked up): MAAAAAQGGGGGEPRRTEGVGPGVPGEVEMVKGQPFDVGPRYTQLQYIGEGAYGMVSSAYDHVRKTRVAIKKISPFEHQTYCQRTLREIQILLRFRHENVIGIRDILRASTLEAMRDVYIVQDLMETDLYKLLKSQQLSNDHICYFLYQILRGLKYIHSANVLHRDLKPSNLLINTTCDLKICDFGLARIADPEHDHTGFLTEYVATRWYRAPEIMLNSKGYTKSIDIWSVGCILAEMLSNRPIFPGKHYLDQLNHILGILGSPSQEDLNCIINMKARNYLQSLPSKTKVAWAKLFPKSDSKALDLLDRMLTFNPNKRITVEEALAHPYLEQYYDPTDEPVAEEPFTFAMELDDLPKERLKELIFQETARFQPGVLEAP
Mitogen-activated protein kinase; ERK1/ERK2 (Homo sapiens), sequence (P28482 whole entry, looked up): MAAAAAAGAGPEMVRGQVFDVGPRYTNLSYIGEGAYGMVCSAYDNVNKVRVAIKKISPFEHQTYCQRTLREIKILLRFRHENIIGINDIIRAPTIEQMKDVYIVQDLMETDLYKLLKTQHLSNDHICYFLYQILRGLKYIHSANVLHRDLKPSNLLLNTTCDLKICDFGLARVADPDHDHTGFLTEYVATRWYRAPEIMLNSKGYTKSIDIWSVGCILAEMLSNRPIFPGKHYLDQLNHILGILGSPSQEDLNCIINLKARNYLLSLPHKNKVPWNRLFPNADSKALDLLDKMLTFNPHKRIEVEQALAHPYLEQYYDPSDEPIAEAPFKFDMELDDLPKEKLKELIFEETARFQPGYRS

O=C1c2ccccc2C(=O)c2c1cc(Sc1ccc(F)cc1F)c1nsnc21
GI50 (CCRF-CEM): 0.7 µM
LC50 (CCRF-CEM): 57.8 µM
TGI (CCRF-CEM): 6.35 µM
GI50 (A549): 14.9 µM
LC50 (concentration killing 50% of cells) (A549): > 100 µM
TGI (A549): 42.4 µM
GI50 (NCI-H226): 3.09 µM
LC50 (concentration killing 50% of starting cells) (NCI-H226): 59.1 µM
TGI (NCI-H226): 11.1 µM
GI50 (OVCAR-3): 1.82 µM
TGI (OVCAR-3): 3.44 µM
CC50 (OVCAR-3): 6.52 µM
GI50 (OVCAR-8): 1.58 µM
TGI (OVCAR-8): 3.63 µM
CC50 (OVCAR-8): 8.34 µM
GI50 (NCI/ADR-RES): 1.74 µM
LC50 (concentration killing 50% of cells) (NCI/ADR-RES): > 100 µM
TGI (NCI/ADR-RES): 4.59 µM
GI50 (786-0): 1.85 µM
LC50 (concentration killing 50% of cells) (786-0): 6.75 µM
TGI (786-0): 3.53 µM
GI50 (PC-3): 1.96 µM
LC50 (concentration killing 50% of cells) (PC-3): 85.7 µM
TGI (PC-3): 6.41 µM
GI50 [1]: 2.12 µM
GI50 [2]: 2.7 µM

O=C1c2ccccc2C(=O)c2c1cc(SCc1ccccc1)c1nsnc21
GI50 (CCRF-CEM): 1.3 µM
LC50 (CCRF-CEM): > 50 µM
TGI (CCRF-CEM): 5.06 µM
GI50 (A549): > 50 µM
LC50 (concentration killing 50% of cells) (A549): > 50 µM
TGI (A549): > 50 µM
GI50 (NCI-H226): > 50 µM
LC50 (concentration killing 50% of starting cells) (NCI-H226): > 50 µM
TGI (NCI-H226): 35.2 µM
GI50 (OVCAR-3): 8.16 µM
TGI (OVCAR-3): 15.1 µM
CC50 (OVCAR-3): 27.9 µM
GI50 (OVCAR-8): 3.5 µM
TGI (OVCAR-8): 25.8 µM
CC50 (OVCAR-8): > 50 µM
GI50 (NCI/ADR-RES): 12.9 µM
LC50 (concentration killing 50% of cells) (NCI/ADR-RES): > 50 µM
TGI (NCI/ADR-RES): > 50 µM
GI50 (786-0): 12.3 µM
LC50 (concentration killing 50% of cells) (786-0): > 50 µM
TGI (786-0): 25.4 µM
GI50 (PC-3): 10.8 µM
LC50 (concentration killing 50% of cells) (PC-3): 50.1 µM
TGI (PC-3): 43.4 µM
GI50 [1]: 10.6 µM
GI50 [2]: 8.4 µM

O=C1c2ccccc2C(=O)c2c1cc(Sc1ccccc1Br)c1nsnc21
GI50 (CCRF-CEM): 4.88 µM
LC50 (CCRF-CEM): > 50 µM
TGI (CCRF-CEM): > 50 µM
GI50 (A549): > 50 µM
LC50 (concentration killing 50% of cells) (A549): > 50 µM
TGI (A549): > 50 µM
GI50 (NCI-H226): 19.4 µM
LC50 (concentration killing 50% of starting cells) (NCI-H226): > 50 µM
TGI (NCI-H226): > 50 µM
GI50 (OVCAR-3): 10.2 µM
TGI (OVCAR-3): 22.8 µM
CC50 (OVCAR-3): > 50 µM
GI50 (OVCAR-8): 11.1 µM
TGI (OVCAR-8): > 50 µM
CC50 (OVCAR-8): > 50 µM
GI50 (NCI/ADR-RES): 10.4 µM
LC50 (concentration killing 50% of cells) (NCI/ADR-RES): > 50 µM
TGI (NCI/ADR-RES): 36.9 µM
GI50 (786-0): 11.2 µM
LC50 (concentration killing 50% of cells) (786-0): > 50 µM
TGI (786-0): 29.7 µM
GI50 (PC-3): 14.8 µM
LC50 (concentration killing 50% of cells) (PC-3): > 50 µM
TGI (PC-3): > 50 µM
GI50 [1]: 12.9 µM
GI50 [2]: 11.2 µM

O=C1c2ccccc2C(=O)c2c1cc(Sc1cccc(Cl)c1)c1nsnc21
GI50 (CCRF-CEM): 0.56 µM
LC50 (CCRF-CEM): > 100 µM
TGI (CCRF-CEM): 6.26 µM
GI50 (A549): 6.66 µM
LC50 (concentration killing 50% of cells) (A549): 73.6 µM
TGI (A549): 24.4 µM
GI50 (NCI-H226): 2.39 µM
LC50 (concentration killing 50% of starting cells) (NCI-H226): 57.5 µM
TGI (NCI-H226): 6.06 µM
GI50 (OVCAR-3): 0.45 µM
TGI (OVCAR-3): 1.74 µM
CC50 (OVCAR-3): 6.5 µM
GI50 (OVCAR-8): 0.59 µM
TGI (OVCAR-8): 2.26 µM
CC50 (OVCAR-8): 6.81 µM
GI50 (NCI/ADR-RES): 0.5 µM
LC50 (concentration killing 50% of cells) (NCI/ADR-RES): > 100 µM
TGI (NCI/ADR-RES): 4.59 µM
GI50 (786-0): 2.91 µM
LC50 (concentration killing 50% of cells) (786-0): 31.1 µM
TGI (786-0): 8.97 µM
GI50 (PC-3): 2.27 µM
LC50 (concentration killing 50% of cells) (PC-3): 69.9 µM
TGI (PC-3): 11.8 µM
GI50 [1]: 1.56 µM
GI50 [2]: 1.52 µM

CC(C)Sc1cc2c(c3nsnc13)C(=O)c1ccccc1C2=O
LC50 (CCRF-CEM): > 100 µM
TGI (CCRF-CEM): 0.58 µM
GI50 (A549): 2.43 µM
LC50 (concentration killing 50% of cells) (A549): 51.4 µM
TGI (A549): 7.94 µM
GI50 (NCI-H226): 1.83 µM
LC50 (concentration killing 50% of starting cells) (NCI-H226): 14.6 µM
TGI (NCI-H226): 4.64 µM
GI50 (OVCAR-3): 0.25 µM
TGI (OVCAR-3): 0.638 µM
CC50 (OVCAR-3): 2.98 µM
GI50 (OVCAR-8): 0.49 µM
TGI (OVCAR-8): 2.37 µM
CC50 (OVCAR-8): 9.85 µM
GI50 (NCI/ADR-RES): 0.52 µM
LC50 (concentration killing 50% of cells) (NCI/ADR-RES): > 100 µM
TGI (NCI/ADR-RES): 3.2 µM
GI50 (786-0): 2.75 µM
LC50 (concentration killing 50% of cells) (786-0): 34.9 µM
TGI (786-0): 8.14 µM
GI50 (PC-3): 0.25 µM
LC50 (concentration killing 50% of cells) (PC-3): 75.4 µM
TGI (PC-3): 1.38 µM
GI50 [1]: 1.12 µM
GI50 [2]: 1.08 µM
viability at 72 h [3]: 80%
viability at 72 h [4]: 50%
viability at 72 h [5]: 60%
Activity (DU-145 [6]): Active
Activity (DU-145 [7]): Active
Activity (DU-145 [8]): Active
Activity (DU-145 [9]): Active
Activity (DU-145 [10]): Active
Activity (DU-145 [11]): Active
inhibition [12]: Active
inhibition [13]: Active
Activity (DU-145 [14]): Active
